Results from ChEMBL document CHEMBL1146084, “Discovery of orally efficacious melanin-concentrating hormone receptor-1 antagonists as antiobesity agents. Synthesis, SAR, and biological evaluation of bicyclo[3.1.0]hexyl ureas” (J Med Chem, 2006).

Tests used:
[1] = AUC (0-6h) in rat at 10 mg/kg, po; type: ADME, organism-based, Plasma; set-up: time < 6 hr, dose 10 mg/kg, route oral; conditions: plasma
[2] = target: Melanin-concentrating hormone receptor 1 (Mus musculus) (UniProt Q8JZL2); assay: Receptor occupancy ex vivo by displacement of [125I]S36057 binding from MCHR1 in C57BL/6N mouse brain after 6 hrs at 30 mg/kg, po; type: functional, organism-based; set-up: dose 30 mg/kg
Sequence of Melanin-concentrating hormone receptor 1 (Mus musculus) (Q8JZL2 whole entry): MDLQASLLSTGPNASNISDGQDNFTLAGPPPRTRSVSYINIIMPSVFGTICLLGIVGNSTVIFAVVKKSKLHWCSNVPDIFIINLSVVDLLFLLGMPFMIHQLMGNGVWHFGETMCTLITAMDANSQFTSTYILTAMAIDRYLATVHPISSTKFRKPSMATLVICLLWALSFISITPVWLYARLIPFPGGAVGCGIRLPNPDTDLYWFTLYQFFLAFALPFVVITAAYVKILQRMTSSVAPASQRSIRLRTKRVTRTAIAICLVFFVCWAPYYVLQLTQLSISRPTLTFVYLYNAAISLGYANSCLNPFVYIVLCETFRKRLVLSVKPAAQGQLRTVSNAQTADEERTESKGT
How it was run: (§1)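 Male C57Bl/6NCrl:BR mice given vehicle (HPβCD) or compound orally; killed by CO2 at 6 or 24 h post-dose (chronic studies: 24 h after last daily dose, n = 3/group). 16 µm frozen caudate putamen sections incubated 30 min at room temperature with 700 pM [125I]-S36057 in MCH-R1 binding buffer; 1 µM MCH defines nonspecific binding. Phosphorimager quantitation; % inhibition versus vehicle.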

[3] = target: Melanin-concentrating hormone receptor 1 (Mus musculus) (UniProt Q8JZL2); assay: Receptor occupancy ex vivo by displacement of [125I]S36057 binding from MCHR1 in C57BL/6N mouse brain after 24 hrs at 30 mg/kg, po; type: functional, organism-based; set-up: dose 30 mg/kg; how it was run: as §1
[4] = target: T1, Melanin-concentrating hormone receptor 1 (Homo sapiens, UniProt Q99705); assay: Displacement of [125I]MCH from human MCHR1 expressed in CHO cell; type: cell-based
T1 sequence (Q99705 whole entry): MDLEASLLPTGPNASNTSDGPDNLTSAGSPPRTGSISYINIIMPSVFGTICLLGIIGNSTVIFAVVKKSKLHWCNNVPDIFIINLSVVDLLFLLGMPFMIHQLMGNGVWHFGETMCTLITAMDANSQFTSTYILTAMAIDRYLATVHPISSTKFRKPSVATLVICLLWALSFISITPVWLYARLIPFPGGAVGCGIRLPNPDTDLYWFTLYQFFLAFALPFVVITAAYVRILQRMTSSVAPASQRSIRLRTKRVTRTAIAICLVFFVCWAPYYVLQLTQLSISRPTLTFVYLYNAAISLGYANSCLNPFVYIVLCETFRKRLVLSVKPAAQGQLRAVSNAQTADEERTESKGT

[5] = tested on: Mus musculus; assay: Reduction of food intake in orally dosed C57BL/6N DIO mouse after 2 hrs at 30 mg/kg relative to control; type: functional; conditions: route oral
How it was run: (§2)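 Male C57Bl/6NCrl:BR mice made obese on a 45%-fat diet, individually housed, 12 h light/dark, 22 °C; acclimated to oral 20% hydroxypropyl-β-cyclodextrin vehicle for 2-3 days. Single oral 30 mg/kg dose in 20% HPβCD; food intake weighed to 0.01 g at 2, 6 and 24 h, expressed as % of vehicle ± SEM.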

[6] = tested on: Mus musculus; assay: Reduction of food intake in orally dosed C57BL/6N DIO mouse after 24 hrs at 30 mg/kg relative to control; type: functional; conditions: route oral; how it was run: as §2
[7] = tested on: Mus musculus; assay: Reduction of food intake in orally dosed C57BL/6N DIO mouse after 6 hrs at 30 mg/kg relative to control; type: functional; conditions: route oral; how it was run: as §2
[8] = target: T1, Melanin-concentrating hormone receptor 1; assay: Inhibition of MCH-mediated calcium influx in CHO cells expressing human MCHR1 by FLIPR assay; type: functional, cell-based
How it was run: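 After two washes, treated with vehicle (buffer, 2% DMSO) or compound, then stimulated with 30 nM MCH; intracellular Ca²⁺ change read by FLIPR.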

Row | Structure (SMILES) | AUC(0-t) at 6 h [1] | Activity [2] | Activity [3] | Ki [4] | other results
1 | N#Cc1cccc([C@]23CC[C@@H](N(CCN4CCCC4)C(=O)Nc4ccc(F)c(Cl)c4)[C@H]2C3)c1 (relative stereo) | 822 ng·h/mL | – | – | – | –
2 | CC(C)CN1CCN(CCN(C(=O)Nc2ccc(F)c(C(F)(F)F)c2)[C@@H]2CC[C@]3(c4cccc(C#N)c4)C[C@H]23)CC1 (relative stereo) | 140 ng·h/mL | 40% | – | – | –
3 | CN1CCN(CCN(C(=O)Nc2ccc(F)c(C(F)(F)F)c2)[C@@H]2CC[C@]3(c4cccc(C#N)c4)C[C@H]23)CC1 (relative stereo) | 1460 ng·h/mL | 53% | – | – | –
4 | CN1CCN(CCCN(C(=O)Nc2ccc(F)c(Cl)c2)[C@@H]2CC[C@]3(c4cccc(F)c4)C[C@H]23)CC1 (relative stereo) | 722 ng·h/mL | 73% | 0% | 3.3 nM | –
5 | CN1CCN(CCCN(C(=O)Nc2ccc(F)c(C(F)(F)F)c2)[C@@H]2CC[C@]3(c4cccc(F)c4)C[C@H]23)CC1 (relative stereo) | 888 ng·h/mL | 85% | 10% | 2.3 nM | –
6 | CN1CCN(CCCN(C(=O)Nc2ccc(F)c(Cl)c2)[C@H]2CC[C@@H](c3cccc(C#N)c3)C2)CC1 (relative stereo) | – | – | – | 2190 nM | –
7 | CN1CCN(CCCCN(C(=O)Nc2ccc(F)c(C(F)(F)F)c2)[C@@H]2CC[C@]3(c4cccc(C#N)c4)C[C@H]23)CC1 (relative stereo) | 1680 ng·h/mL | 85% | – | – | Food intake (% of vehicle) [5]: 81.1%; Food intake (% of vehicle control) [6]: 89.1%; Food intake (% of vehicle control) [7]: 81.6%
8 | CN1CCN(CCCN(C(=O)Nc2ccc(F)c(C(F)(F)F)c2)[C@@H]2CC[C@]3(c4ccc(F)c(C#N)c4)C[C@H]23)CC1 (relative stereo) | 3080 ng·h/mL | 81% | 36% | 4 nM | –
9 | CN1CCN(CCCN(C(=O)Nc2ccc(F)c(Cl)c2)[C@@H]2CC[C@]3(c4ccc(F)c(F)c4)C[C@H]23)CC1 (relative stereo) | 1610 ng·h/mL | 97% | 0% | 4.4 nM | –
10 | COc1ccc([C@]23CC[C@@H](N(CCCN4CCN(C)CC4)C(=O)Nc4ccc(F)c(C(F)(F)F)c4)[C@H]2C3)cc1 (relative stereo) | 438 ng·h/mL | 100% | 7% | 2.8 nM | Kb [8]: 9 nM
11 | N#Cc1ccc([C@]23CC[C@@H](N(CCCN4CCNCC4)C(=O)Nc4ccc(F)c(C(F)(F)F)c4)[C@H]2C3)cc1 (relative stereo) | 3470 ng·h/mL | 27% | 0% | 8 nM | Kb [8]: 9 nM
12 | CN1CCN(CCCN(C(=O)Nc2ccc(F)c(Cl)c2)[C@@H]2CC[C@]3(c4cccc(N)c4)C[C@H]23)CC1 (relative stereo) | – | 37% | 17% | 10 nM | –
13 | N#Cc1cccc([C@]23CC[C@@H](N(CCN4CC[C@@H](O)C4)C(=O)Nc4ccc(F)c(Cl)c4)[C@H]2C3)c1 (stereo in doubt; (+)-23c) | – | 32% | – | – | –
14 | CN1CCN(CCCN(C(=O)Nc2ccc(F)c(Cl)c2)[C@@H]2CC[C@]3(c4ccc(S(C)(=O)=O)cc4)C[C@H]23)CC1 (relative stereo) | 2340 ng·h/mL | 8% | – | 9.3 nM | –
15 | CN1CCN(CCCN(C(=O)Nc2ccc(F)c(Cl)c2)[C@@H]2CC[C@]3(c4cccnc4)C[C@H]23)CC1 (relative stereo) | – | 25% | 11% | – | –
16 | CN1CCN(CCCN(C(=O)Nc2ccc(F)c(Cl)c2)[C@@H]2CC[C@]3(c4cccc(Cl)c4)C[C@H]23)CC1 | 436 ng·h/mL | – | – | – | –
17 | CN1CCN(CCCN(C(=O)Nc2ccc(F)c(Cl)c2)[C@@H]2CC[C@@H](c3cccc(C#N)c3)C2)CC1 (relative stereo) | – | – | – | 161 nM | –
18 | N#Cc1cccc(C2=CC(N(CCN3CCCC3)C(=O)Nc3cc(Cl)cc(Cl)c3)CC2)c1 (configuration not stated) | – | – | – | 605 nM | –

Row | Structure (SMILES) | AUC(0-t) at 6 h [1] | Activity [2] | Activity [3] | Ki [4] | other results
19 | CS(=O)(=O)c1ccc([C@]23CC[C@@H](N(CC4CCN(S(C)(=O)=O)CC4)C(=O)Nc4ccc(F)c(Cl)c4)[C@H]2C3)cc1 (relative stereo) | – | – | – | 974 nM | –
20 | N#Cc1cccc([C@]23CC[C@@H](N(CCN4CCCCC4)C(=O)Nc4ccc(F)c(Cl)c4)[C@H]2C3)c1 (relative stereo) | 999 ng·h/mL | 57% | – | – | –
21 | Cc1cccc([C@]23CC[C@@H](N(CCCN4CCN(C)CC4)C(=O)Nc4ccc(F)c(Cl)c4)[C@H]2C3)c1 (relative stereo) | – | 0% | 4% | 33 nM | –
22 | N#Cc1cccc([C@@]23CC[C@H](N(CCN4CCCC4)C(=O)Nc4cc(Cl)cc(Cl)c4)[C@@H]2C3)c1 | 1490 ng·h/mL | 69% | – | 15 nM | –
23 | CN1CCN(CCCN(C(=O)Nc2ccc(F)c(C(F)(F)F)c2)[C@@H]2CC[C@]3(c4ccc(C#N)c(F)c4)C[C@H]23)CC1 (relative stereo) | 1660 ng·h/mL | 100% | 6% | 3.5 nM | –
24 | CN1CCN(CCCN(C(=O)Nc2ccc(F)c(Cl)c2)[C@@H]2CC[C@]3(c4ccsc4)C[C@H]23)CC1 (relative stereo) | – | 25% | 12% | 13 nM | –
25 | CN1CCN(CCCN(C(=O)Nc2ccc(F)c(Cl)c2)[C@@H]2CC[C@]3(c4cccc(NS(C)(=O)=O)c4)C[C@H]23)CC1 (relative stereo) | – | – | – | 394 nM | –
26 | N#Cc1cccc([C@]23CC[C@@H](N(CCN4CC[C@@H](O)C4)C(=O)Nc4ccc(F)c(Cl)c4)[C@H]2C3)c1 (stereo in doubt; (-)-23d) | – | 57% | – | – | –
27 | CN1CCN(CCCN(C(=O)Nc2ccc(F)c(Cl)c2)[C@@H]2CC[C@]3(c4cc(F)cc(F)c4)C[C@H]23)CC1 (relative stereo) | 2740 ng·h/mL | 65% | 0% | 7 nM | –
28 | N#Cc1cccc([C@]23CC[C@@H](N(CCN4CC[C@@H](O)C4)C(=O)Nc4ccc(F)c(C(F)(F)F)c4)[C@H]2C3)c1 | 2190 ng·h/mL | 81% | – | – | Food intake (% of vehicle) [5]: 65.7%; Food intake (% of vehicle control) [6]: 80.8%; Food intake (% of vehicle control) [7]: 68.2%
29 | CC(=O)Nc1cccc([C@]23CC[C@@H](N(CCCN4CCN(C)CC4)C(=O)Nc4ccc(F)c(Cl)c4)[C@H]2C3)c1 (relative stereo) | – | 18% | 0% | – | –
30 | CN1CCN(CCCN(C(=O)Nc2ccc(F)c(Cl)c2)[C@@H]2CC[C@]3(c4cccc(S(C)(=O)=O)c4)C[C@H]23)CC1 (relative stereo) | – | – | – | 727 nM | –
31 | CN1CCN(CCCN(C(=O)Nc2ccc(F)c(Cl)c2)[C@@H]2CC[C@]3(c4cccc(OC(F)(F)F)c4)C[C@H]23)CC1 (relative stereo) | 504 ng·h/mL | 39% | 12% | 29 nM | –
32 | CS(=O)(=O)c1ccc([C@]23CC[C@@H](N(CCCN4CCCC4=O)C(=O)Nc4ccc(F)c(Cl)c4)[C@H]2C3)cc1 (relative stereo) | – | – | – | 1620 nM | –
33 | COc1cccc([C@]23CC[C@@H](N(CCCN4CCN(C)CC4)C(=O)Nc4ccc(F)c(C(F)(F)F)c4)[C@H]2C3)c1 (relative stereo) | 571 ng·h/mL | 73% | 0% | 2.9 nM | Kb [8]: 8 nM
34 | CN1CCN(CCCN(C(=O)Nc2ccc(F)c(C(F)(F)F)c2)[C@@H]2CC[C@]3(c4ccc(F)cc4)C[C@H]23)CC1 (relative stereo) | 2170 ng·h/mL | 100% | 29% | 1.8 nM | Kb [8]: 15 nM
35 | CN1CCN(CCCN(C(=O)Nc2ccc(F)c(Cl)c2)[C@@H]2CC[C@]3(c4ccccc4)C[C@H]23)CC1 (relative stereo) | 1130 ng·h/mL | 79% | 0% | – | –
